Drawing on PubChem BioAssay AID602302 (The Scripps Research Institute Molecular Screening Center, 2012), this text covers inhibition for 25 compounds.

Active and inactive are the calls of the source.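 The calls were made as follows: active = inhibition of diacylglycerol lipase beta of at least 50% in a gel probe-labeling test; inactive = inhibition under 50%.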

The target in the test is Diacylglycerol lipase-beta (Mus musculus) (UniProt Q91WC9). Kind of test: DAGLb inhibitors by competitive gel ABPP, late-stage follow-up, biochemical, in-gel fluorescence, HEK293T membranes, overexpressed mouse DAGLb, set 1 (AID 602302). The settings on record: HEK293T membrane overexpressing mouse DAGLb, at 0.1 µM, active compounds read high. The method, boiled down: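 Assay system: membrane proteome of transiently transfected HEK293T cells, overexpressed mouse DAGLb; amount: membrane protein at 0.3 mg/mL; buffer or medium: Dulbecco's PBS (DPBS); reagent: fluorescent probe HT-01 at 1 µM final; doses: single compound dose of 100 nM (0.1 µM) final; schedule: compound preincubation 30 min, then probe labeling 30 min, both 37 °C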
Sequence of Diacylglycerol lipase-beta (Mus musculus) (Q91WC9 whole entry, looked up): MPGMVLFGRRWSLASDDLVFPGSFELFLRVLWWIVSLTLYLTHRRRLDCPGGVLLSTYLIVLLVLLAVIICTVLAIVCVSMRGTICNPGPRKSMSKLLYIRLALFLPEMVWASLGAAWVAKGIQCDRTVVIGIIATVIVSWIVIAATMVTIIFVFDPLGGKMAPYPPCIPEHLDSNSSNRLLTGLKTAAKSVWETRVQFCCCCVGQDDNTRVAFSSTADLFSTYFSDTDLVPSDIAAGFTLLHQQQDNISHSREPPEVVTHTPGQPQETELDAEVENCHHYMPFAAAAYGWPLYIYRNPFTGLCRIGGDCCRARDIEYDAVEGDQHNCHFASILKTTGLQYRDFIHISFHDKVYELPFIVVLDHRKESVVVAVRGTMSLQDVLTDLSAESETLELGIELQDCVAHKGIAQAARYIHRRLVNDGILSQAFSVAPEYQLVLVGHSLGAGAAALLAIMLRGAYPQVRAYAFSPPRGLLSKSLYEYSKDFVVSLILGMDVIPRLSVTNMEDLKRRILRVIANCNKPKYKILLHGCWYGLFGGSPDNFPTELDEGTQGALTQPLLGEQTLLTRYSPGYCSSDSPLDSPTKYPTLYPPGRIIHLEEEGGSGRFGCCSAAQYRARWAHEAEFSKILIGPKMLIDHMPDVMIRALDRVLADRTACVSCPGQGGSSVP
Usually inhibition stands for how much of the control response was suppressed. For the compound `COc1ccccc1-c1ccc(-c2cn(C(=O)N3CCCCC3Cc3ccccc3)nn2)cc1` (stereo not given), the inhibition is 55%.
For the compound `O=C(N1CCCCC1Cc1ccccc1)n1cc(-c2cc(F)cc(F)c2)nn1` (stereo not given), the inhibition was 55%.
Take `O=C(N1CCCCC1Cc1ccccc1)n1cc(-c2ccc(OC(F)(F)F)cc2)nn1` (stereo not given): the inhibition was 52%.
Regarding `O=C(N1CCCCC1Cc1ccccc1)n1cc(-c2ccc(-c3ccccc3)cc2)nn1` (stereo not given), the inhibition is 61%.
In the case of `CC(C)(C)OC(=O)NCCCCCN(CCc1ccccc1)C(=O)n1cc(-c2ccc(OC(F)(F)F)cc2)nn1`, the inhibition is 73%.
On to `O=C(N1CCCCC1Cc1ccccc1)n1ncc(C(O)(c2ccccc2)c2ccccc2)n1` (stereo not given), for which the inhibition is 9% (inactive).
Turning to `O=C(N1CCCCC1Cc1ccccc1)n1cc(-c2ccc(-c3ccccc3CO)cc2)nn1` (stereo not given), the inhibition is 67%.
Under `O=C(N1CCCCC1Cc1ccccc1)n1cc(-c2ccc(-c3ccc4c(c3)OCO4)cc2)nn1` (stereo not given) stands 18% (inactive); under `O=C(N1CCCCC1Cc1ccccc1)n1cc(-c2ccc(-c3ccc(OC(F)(F)F)cc3)cc2)nn1` (stereo not given), 38% (inactive).
With `O=C(N1CCCCC1Cc1ccccc1)n1cc(-c2cccc(-c3ccccc3)c2)nn1` (stereo not given), the inhibition was 27% (inactive).
Regarding `O=C(c1ccc(-c2cn(C(=O)N3CCCCC3Cc3ccccc3)nn2)cc1)N1CCCCC1` (stereo not given), the inhibition was 41% (inactive).
Regarding `O=C(N1CCCCC1Cc1ccccc1)n1ncc(-c2ccc(OC(F)(F)F)cc2)n1` (stereo not given), the inhibition was 0% (inactive).
As to `O=C(N1CCCCC1Cc1ccccc1)n1cc(-c2ccc(-c3ccc(C(F)(F)F)cc3)cc2)nn1` (stereo not given), the inhibition is 31% (inactive).
Turning to `O=C(c1ccc(-c2ccc(-c3cn(C(=O)N4CCCCC4Cc4ccccc4)nn3)cc2)cc1)N1CCCCC1` (stereo not given), the inhibition is 10% (inactive).
In the case of `O=C(N1CCCCC1Cc1ccccc1)n1cc(-c2ccc(-c3ccoc3)cc2)nn1` (stereo not given), the inhibition was 52%.
Regarding `O=C(N1CCCCC1Cc1ccccc1)n1cc(-c2ccc(-c3ccccc3OC(F)(F)F)cc2)nn1` (stereo not given), the inhibition is 59%.
With `O=C(N1CCCCC1Cc1ccccc1)n1cc(-c2ccc(-c3cccc(CO)c3)cc2)nn1` (stereo not given), the inhibition was 11% (inactive).
As to `Cc1ccccc1-c1ccc(-c2cn(C(=O)N3CCCCC3Cc3ccccc3)nn2)cc1` (stereo not given), the inhibition was 63%.
Consider `O=C(N(CCc1ccccc1)Cc1ccco1)n1cc(-c2ccc(OC(F)(F)F)cc2)nn1`, for which the inhibition was 71%.
As to `O=C(N1CCCCC1Cc1ccccc1)n1cc(-c2ccccc2-c2ccccc2)nn1` (stereo not given), the inhibition was 18% (inactive).
Regarding `O=C(N1CCCCC1Cc1ccccc1)n1cc(-c2ccc(-c3cccc(C(F)(F)F)c3)cc2)nn1` (stereo not given), the inhibition is 44% (inactive).
Regarding `O=C(N1CCCCC1Cc1ccccc1)n1cc(-c2ccc(-c3ccccc3Cl)cc2)nn1` (stereo not given), the inhibition was 66%.
Under `O=C(N1CCCCC1Cc1ccccc1)n1cc(-c2ccc(-c3ccccc3C(F)(F)F)cc2)nn1` (stereo not given) stands 59%; under `O=C(N1CCCCC1Cc1ccccc1)n1cc(-c2ccc(Br)cc2)nn1` (stereo not given), 68%.
On to `CC(C)CN(CCc1ccccc1)C(=O)n1cc(-c2ccc(OC(F)(F)F)cc2)nn1`, for which the inhibition was 70%.
